Results as given in paper PMC3800034 (Journal of medicinal chemistry, 2013).
“Also recorded” adds a separate entry of the source. One block for each compound: values may come before it.

Experiments:
OXE receptor [1] = molecular target: OXE receptor (Homo sapiens, UniProt Q8TDS5); type: cell-based
[2] = test system: response of neutrophils to LTB4; experiment: LTB4-induced calcium mobilization in human neutrophils; type: cell-based; details: compound 10 µM, LTB4 10 nM
Outline: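 Neutrophils from whole blood of healthy human donors, suspended in phosphate-buffered saline, loaded with indo-1, and moved to a cuvette with CaCl₂ (1.8 mM) and MgCl₂ (1 mM) 5 min before the run. Fluorescence was read at 37 °C in a spectrofluorimeter. After a stable baseline, vehicle or test compound was added, then LTB4 (10 nM) 2 min later. Digitonin followed to give maximal response.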

OXE receptor [3] = details: cited from earlier work
neutrophil migration = details: cited from earlier work

Sequence of OXE receptor (Homo sapiens, UniProt Q8TDS5) (Q8TDS5 whole entry): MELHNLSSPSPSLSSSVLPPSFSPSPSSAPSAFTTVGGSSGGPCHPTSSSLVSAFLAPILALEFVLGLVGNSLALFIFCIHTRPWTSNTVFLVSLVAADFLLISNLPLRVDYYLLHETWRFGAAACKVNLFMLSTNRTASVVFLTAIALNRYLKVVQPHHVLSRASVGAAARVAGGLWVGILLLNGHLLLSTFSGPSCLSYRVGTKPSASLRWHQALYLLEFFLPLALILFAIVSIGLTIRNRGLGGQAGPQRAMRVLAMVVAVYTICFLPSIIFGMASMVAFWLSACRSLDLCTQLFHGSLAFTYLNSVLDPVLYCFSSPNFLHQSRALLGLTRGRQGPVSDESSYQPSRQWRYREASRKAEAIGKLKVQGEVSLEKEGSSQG

inhibition of the effect of 5-oxo-ETE (OXE receptor [1]; compound 1 µM, 5-oxo-ETE 10 nM): substantially inhibited
inhibition of the response to 5-oxo-ETE (OXE receptor [1]; compound 10 µM, 5-oxo-ETE 10 nM): completely inhibiting
Compound: CCCCCCc1cc2ccccc2n1C(=O)CCCC(=O)O [Compound 26, 5-(2-Hexyl-1H-indol-1-yl)-5-oxo-valeric acid]
effect on the response of neutrophils to LTB4 [2]: virtually no effect

mobilization of intracellular calcium by the compound alone (agonist activity) (OXE receptor [1]; compound 30 µM added to neutrophils): neither mobilized intracellular calcium
Compound: O=C(O)CCCC(=O)n1ccc2ccccc21 [Compound 10, 5-(1H-indol-1-yl)-5-oxopentanoic acid]
effect on the response to 5-oxo-ETE (antagonist activity) (OXE receptor [1]; compound 30 µM, 5-oxo-ETE 10 nM added 2 min later): nor altered the response to 5-oxo-ETE; also recorded: does not affect calcium mobilization

IC50 (OXE receptor [1]): 400 ± 30 nM
increase in potency compared with non-chlorinated compound 26 (OXE receptor [1]; 5-oxo-ETE-induced calcium mobilization, IC50 ratio): about 4 fold
Compound: CCCCCCc1cc2ccc(Cl)cc2n1C(=O)CCCC(=O)O [Compound 39, 5-(6-Chloro-2-hexyl-1H-indol-1-yl)-5-oxo-valeric acid]

Compound: CCCCC/C=C\C[C@H](O)/C=C/C=C\C=C\C(=O)CCCC(=O)O [5-oxo-12S-HETE 6, 5-oxo-12S-HETE]
effect on intracellular Ca++ levels in neutrophils (OXE receptor [3]; compound alone): virtually no effect
block of 5-oxo-ETE-induced Ca++ mobilization (OXE receptor [3]; neutrophils): low µmolar range
effect on 5-oxo-ETE-induced neutrophil migration (neutrophil migration): inhibited
